The record followed here is ChEMBL document CHEMBL4334455, “Synthesis of Usnic Acid Derivatives and Evaluation of Their Antiproliferative Activity against Cancer Cells” (J Nat Prod, 2019).

For assay [1], the system named is MCF7. Kind of assay: Anticlonogenic activity against human MCF7 cells assessed as reduction in colony formation at 2.9 to 11.6 uM incubated for 24 hrs followed by recovery period of 2 weeks by culturing cells in drug-free medium by crystal violet staining based assay. It is filed as functional, cell-based. The method in brief:
(§1)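 Cells (1 × 10⁶) plated, after 24 h given fresh medium with derivative at 1, 2, 3 or 4 μg mL⁻¹ for 24 h; then trypsinized, counted, 8 × 10² replated into two plates in compound-free medium. After 2 weeks fixed with 6.0% glutaraldehyde, stained with 0.5% crystal violet; colonies of ≥50 cells counted. Mean ± SE of three experiments in duplicate.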

Assay [2] has as its system MCF7. Kind of assay: Antiproliferative activity against human MCF7 cells assessed as reduction in cell growth in presence of early autophagy inhibitor, wortmannin by MTT assay. The assay is classed as functional, cell-based. A general note: Tetrazolium dyes change colour on reduction, which living cells bring about.
The nature of assay [3]: Cytotoxicity against human HDFa cells assessed as reduction in cell viability after 24 hrs by MTT assay. The assay is classed as cell-based. The method in brief: (§2)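 Cells seeded at 4 × 10³/well for 24 h runs and for PC-3, or 2 × 10³/well for MCF-7 and HeLa 48 h runs, and attached overnight. Medium replaced with compound-containing medium for 24 or 48 h. MTT (4 mg mL⁻¹) added for the final 3 h, formazan dissolved in DMSO, absorbance read at 570 nm (reference 660 nm). IC₅₀ calculated from at least three independent experiments in duplicate, mean ± SE.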

Assay [4] concerns HeLa. Put plainly: Anticlonogenic activity against human HeLa cells assessed as proportion of colony forming cells at 11.6 uM incubated for 24 hrs followed by recovery period of 2 weeks by culturing cells in drug-free medium by crystal violet staining based assay relative to control. The assay is classed as functional. The method in brief:
as §1

Assay [5] deals with MCF7. Put plainly: Induction of vacuolization in human MCF7 cells at 8.7 uM after 24 hrs in presence of 0.5 uM actin dynamics inhibitor, cytochalasin-D by light microscopic analysis. It is filed as functional, cell-based.
In assay [6] the test system is MCF7. Kind of assay: Induction of endocytosis in human MCF7 cells at 2.9 to 8.7 uM after 24 hrs by lucifer yellow staining based fluorescence microscopic analysis. The assay is classed as functional, cell-based. Summed up:
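MCF-7 cells treated 24 h with 2.9 or 8.7 μM derivative, stained with 75 μM Lucifer Yellow, washed, and examined by fluorescence microscopy at 1000×.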

Assay [7] has as its system MCF7. Kind of assay: Induction of apoptosis in human MCF7 cells assessed as reduction in Bcl-2 expression at 2.9 uM after 24 hrs by immunoblot analysis relative to control. The assay is classed as functional. Summed up:
(§3)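 Proteins run on SDS-PAGE, transferred to PVDF, blocked in 5% milk/PBS, primary antibody overnight at 4 °C (cleaved PARP, Bax, Bcl-2), secondary 1 h at room temperature. Reprobed for β-actin; densitometry corrected for loading.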
A general note: In western blotting, separated proteins are transferred to a membrane and probed.

A short description of assay [8]: Cytotoxicity against human HDFa cells assessed as reduction in cell viability after 48 hrs by MTT assay. It is filed as cell-based. The method in brief:
as §2

Assay [9] deals with HeLa. Put plainly: Cell cycle arrest in human HeLa cells assessed as reduction in cell population at S phase at 2.9 to 8.7 uM after 24 hrs by propidium iodide staining based flow cytometric analysis. It is filed as functional. A general note: A flow cytometer gives signals particle by particle.
The test system of assay [10] is MCF7. Kind of assay: Induction of vacuolization in human MCF7 cells assessed as increase in LAMP1 expression at 8.7 uM by Western blot analysis relative to control. It is filed as functional. Summed up:
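Lysates were cleared, run on SDS-PAGE and blotted to PVDF, then probed for LAMP1. Blocking was 5% milk in PBS, primary antibody overnight at 4 °C, secondary 1 h at room temperature. Blots were stripped, reprobed for β-actin, and densitometry was corrected for loading.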

For assay [11], the system named is MCF7. Kind of assay: Induction of vacuolization in human MCF7 cells at 8.7 uM after 24 hrs in presence of 50 uM dynamin inhibitor, dynasore by light microscopic analysis. It is filed as functional, cell-based.
Assay [12] has as its system HeLa. Put plainly: Induction of cell cycle arrest in human HeLa cells assessed as accumulation of cells at G0/G1 phase 2.9 to 8.7 uM after 24 hrs by propidium iodide staining based flow cytometric analysis (reference value: 44%). It is filed as functional.
Assay [13] relates to MCF7. Put plainly: Induction of cell cycle arrest in human MCF7 cells assessed as accumulation of cells at G0/G1 phase at 2.9 uM after 24 hrs by Propidium iodide staining based flow cytometric analysis (reference value: 47.8 +/- 0.42%). The assay is classed as functional.
In another assay the test system is PC-3. Put plainly: Antiproliferative activity against human PC3 cells assessed as reduction in cell viability after 24 hrs by MTT assay. The following applies: PC-3, 24 h. The assay is classed as functional, cell-based. The method in brief: as §2
Assay [14] deals with MCF7. Kind of assay: Induction of apoptosis in human MCF7 cells assessed as increase in cleaved PARP level at 8.7 uM after 24 hrs by immunoblot analysis relative to control. It is filed as functional. Summed up:
as §3

Assay [15] relates to MCF7. Put plainly: Anticlonogenic activity against human MCF7 cells assessed as proportion of colony forming cells at 11.6 uM incubated for 24 hrs followed by recovery period of 2 weeks by culturing cells in drug-free medium by crystal violet staining based assay relative to control. It is filed as functional. Summed up:
as §1

Molecules are shown by their SMILES. Calls of active or inactive are those of the source. No cut-off for these calls is given here. Some results are limits rather than exact numbers.

By IC50 is commonly meant the concentration at which inhibition is half-maximal. As to `CC(=O)c1c(O)c(C)c(O)c2c1OC1=Cc3onc(C)c3C(=O)C12C` (racemic), the inhibition result in the assay on MCF7 [1] and in the assay on MCF7 [2] was “Active” each time. In addition, the half-inhibitory concentration (IC50) was over 10 µM in assay [3], 5.9 µM in [8] and 3.4 µM in the assay on PC-3. Further, the Activity with HeLa [4] was under 50%; in the assay on HeLa [12], 51 - 65%; in the assay on MCF7 [13], 71.85%; in the assay on MCF7 [15] it was under 50%. Further, the outcome with MCF7 [5], in the assay with MCF7 [6] and with HeLa [9] was Active. Moreover, the results for the “fold change (FC)” value with MCF7 [7], with MCF7 [10] and in the assay on MCF7 [14] were 0.6, 1.8 and 4.5, respectively. The result with MCF7 [11] was inactive.
For the compound `CC(=O)c1c(O)c(C)c(O)c2c1OC1=Cc3onc(C)c3C(=O)[C@]12C`, the inhibition entry in the assay with MCF7 [1] and with MCF7 [2] was “Active” each time. For the same compound, the IC50 in assay [3] was found to be 9.2 µM; in assay [8], 3 µM; in the assay with PC-3, 3.2 µM. Further, the Activity is given as under 50% in the assay on HeLa [4], 51 - 65% in the assay on HeLa [12], 70.25% in the assay with MCF7 [13] and under 50% in the assay with MCF7 [15]. Besides, the outcome with MCF7 [5], with MCF7 [6] and in the assay on HeLa [9] was Active. Further, the results for the “fold change (FC)” value with MCF7 [7], with MCF7 [10] and in the assay with MCF7 [14] were 0.5, 5.1 and 4.1, respectively. In addition, the result in the assay on MCF7 [11] was inactive.
